{"data": "Published values of several laboratories", "target": "Receptor-interacting serine/threonine-protein kinase 4 (RIPK4, Homo sapiens, UniProt P57078)", "Residues used in one study (P57078 1-832)": "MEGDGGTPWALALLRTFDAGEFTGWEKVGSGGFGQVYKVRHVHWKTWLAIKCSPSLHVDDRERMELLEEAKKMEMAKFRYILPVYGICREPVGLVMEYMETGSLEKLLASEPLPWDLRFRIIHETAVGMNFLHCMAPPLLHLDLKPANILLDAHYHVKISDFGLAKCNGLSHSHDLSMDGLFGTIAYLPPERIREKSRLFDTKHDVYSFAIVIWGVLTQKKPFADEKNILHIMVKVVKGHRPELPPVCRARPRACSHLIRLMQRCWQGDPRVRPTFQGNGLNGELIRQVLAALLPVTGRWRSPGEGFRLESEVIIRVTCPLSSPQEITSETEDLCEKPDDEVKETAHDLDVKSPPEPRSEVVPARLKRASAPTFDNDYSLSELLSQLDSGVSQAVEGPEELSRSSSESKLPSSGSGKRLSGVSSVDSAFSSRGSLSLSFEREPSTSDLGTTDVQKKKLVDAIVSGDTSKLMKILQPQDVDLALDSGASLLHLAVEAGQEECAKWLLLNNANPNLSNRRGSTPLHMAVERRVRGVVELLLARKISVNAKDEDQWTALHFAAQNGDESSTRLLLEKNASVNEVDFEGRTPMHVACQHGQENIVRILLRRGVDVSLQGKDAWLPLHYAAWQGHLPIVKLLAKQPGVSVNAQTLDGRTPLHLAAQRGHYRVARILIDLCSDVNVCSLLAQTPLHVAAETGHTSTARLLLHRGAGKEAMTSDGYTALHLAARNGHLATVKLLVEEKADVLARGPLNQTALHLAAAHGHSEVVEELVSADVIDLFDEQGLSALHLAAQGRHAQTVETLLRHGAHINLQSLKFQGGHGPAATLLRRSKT"}
{"Structure (SMILES)": "COc1ccc2c(c1)O[C@H](c1ccc(OC)c(OC)c1)C[C@@H]2NC(=O)C1(c2ccc3c(c2)OC(F)(F)O3)CC1", "effect on": "cell-free assay", "technique": "competition with immobilised ligand", "concentration": "1 µM", "remaining binding [%]": 75}
{"Structure (SMILES)": "c1cncc(-c2cccc(Nc3nccc(NC4CCCCC4)n3)c2)c1", "effect on": "binding", "technique": "competition with immobilised ligand", "concentration": "10 µM", "remaining binding [%]": 53}
{"Structure (SMILES)": "COc1cnc(Nc2cccc(S(N)(=O)=O)c2)nc1N1CCN(c2ccccc2)CC1", "effect on": "binding", "technique": "competition with immobilised ligand", "concentration": "1 µM", "remaining binding [%]": 86}
{"Structure (SMILES)": "O=C(Nc1c[nH]nc1C(=O)NC1CCNCC1)c1cc(F)cc(F)c1", "effect on": "binding", "technique": "competition with immobilised ligand", "concentration": "1 µM", "remaining binding [%]": 100}
{"Structure (SMILES)": "N[C@@H]1CCN(c2nccc(-c3cnn4ncccc34)n2)C1", "effect on": "binding", "concentration": "1 µM", "remaining binding [%]": 100}
{"Structure (SMILES)": "N#CC1(c2ccccn2)CCN(Cc2cc(C(=O)N3CCCC3)c(=O)n3ccccc23)CC1", "effect on": "cell-free assay", "technique": "competition with immobilised ligand", "concentration": "1 µM", "remaining binding [%]": 100}
{"Structure (SMILES)": "CC1CCCN1c1nccc(-c2cnn3ncccc23)n1 (stereo not drawn)", "effect on": "binding", "concentration": "1 µM", "remaining binding [%]": 98}
{"Structure (SMILES)": "CC1=C(C#N)[C@@H](c2ccc3[nH]nc(C)c3c2)C(C#N)=C(c2ccc(Cl)cc2)N1", "effect on": "cell-free assay", "technique": "competition with immobilised ligand", "concentration": "1 µM", "remaining binding [%]": 71.8}
{"Structure (SMILES)": "CN(C)c1nccc(-c2cnc3ncccn23)n1", "effect on": "binding", "concentration": "1 µM", "remaining binding [%]": 71}
{"Structure (SMILES)": "COc1cnc(Nc2cccc(S(N)(=O)=O)c2)nc1N1CCN(c2ccccc2)C(=O)C1", "effect on": "binding", "technique": "competition with immobilised ligand", "concentration": "1 µM", "remaining binding [%]": 86}
{"Structure (SMILES)": "Cc1cnc(Nc2ccc(C(=O)N3CCC(N4CCCC4)CC3)cc2)nc1-c1cc2ccccc2s1", "effect on": "binding", "technique": "competition with immobilised ligand", "concentration": "1 µM", "remaining binding [%]": 28}
{"Structure (SMILES)": "CS(=O)(=O)N1CCCC(NC(=O)[C@H](CCC2CCCCC2)NC(=O)c2ccc(CNC(=O)c3cnc4ccccn34)cc2)C1 (stereo partly drawn)", "effect on": "cell-free assay", "technique": "competition with immobilised ligand", "concentration": "0.1 µM", "remaining binding [%]": 92}
{"Structure (SMILES)": "Cc1cnn2ncc(-c3ccnc(N(C)C)n3)c2c1", "effect on": "binding", "concentration": "1 µM", "remaining binding [%]": 80}
{"Structure (SMILES)": "O=C(c1ccc(Nc2ncc(Cl)c(-c3cc4ccccc4s3)n2)cc1)N1CCC(N2CCCC2)CC1", "effect on": "binding", "technique": "competition with immobilised ligand", "concentration": "1 µM", "remaining binding [%]": 41}
{"Structure (SMILES)": "C=CC(=O)N1CCC(C(=O)NCC(=O)N2CCN(c3nc(-c4cnc(N)nc4C(F)F)nc(N4CCOCC4)n3)CC2)CC1", "effect on": "binding", "technique": "competition with immobilised ligand", "concentration": "1 µM", "remaining binding [%]": 76}
{"Structure (SMILES)": "C[C@H]1CCN(c2nccc(-c3cnn4ncccc34)n2)C1", "effect on": "binding", "concentration": "1 µM", "remaining binding [%]": 81}
{"Structure (SMILES)": "COc1ncc2cc3ccccc3nc2c1C#N", "effect on": "cell-free assay", "technique": "competition with immobilised ligand", "concentration": "5 µM", "remaining binding [%]": 100}
{"Structure (SMILES)": "CS(=O)(=O)N1CCCC(NC(=O)[C@H](CCC2CCCCC2)NC(=O)c2ccc(CNc3ncnc4c3nnn4-c3ccccc3)cc2)C1 (stereo partly drawn)", "effect on": "cell-free assay", "technique": "competition with immobilised ligand", "concentration": "0.1 µM", "remaining binding [%]": 100}
{"Structure (SMILES)": "F[C@@H]1CCN(c2nccc(-c3cnn4ncccc34)n2)C1", "effect on": "binding", "concentration": "1 µM", "remaining binding [%]": 100}
{"Structure (SMILES)": "O=C(c1ccc(Nc2nccc(-c3cc4ccccc4s3)n2)cc1)N1CCC(N2CCCC2)CC1", "effect on": "binding", "technique": "competition with immobilised ligand", "concentration": "1 µM", "remaining binding [%]": 30}
{"Structure (SMILES)": "O=S(=O)(NC1CCC(c2cc(F)ccc2F)(S(=O)(=O)c2ccc(Cl)cc2)CC1)C(F)(F)F (stereo not drawn)", "effect on": "cell-free assay", "technique": "competition with immobilised ligand", "concentration": "1 µM", "remaining binding [%]": 91}
